Experiments:
[1] = system: HT-29 human colon cancer cells; assay: Mitochondrial transmembrane potential; format: cell-based; conditions: HT-29 cells; for MTP ED50: reduction of mitochondrial transmembrane potential (ΔΨm)
In short: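 ΔΨm detected with a JC-1 mitochondrial membrane potential kit, following a previously established protocol. A positive control was run alongside the test compounds. Values were reported as ED50.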

human 20S proteasome [2] = molecular target: human 20S proteasome (Homo sapiens, UniProt P28074); assay: Proteasome inhibition assay; format: biochemical; conditions: for proteasome ED50 / IC50: Table 3, results expressed as ED50; for IC50: read-out: proteasome ED50
[3] = system: human colon cancer cells (HT-29); assay: Cytotoxicity assay; format: cell-based; conditions: HT-29 cells, standard protocol
human 20S proteasome [4] = assay: Proteasome inhibition assay; format: biochemical; conditions: Table 3, results expressed as ED50

5,7-dihydroxy-6-(2‴-hydroxy-5‴-(2′‴-hydroxy-5′‴-(2″‴-hydroxy-5″‴-(2‴‴-hydroxybenzyl)benzyl)benzyl) benzyl)-8-(2″-hydroxybenzyl)-flavanone [compound 3]
MTP ED50 [1]: 2.5 µM
proteasome ED50 (human 20S proteasome [2]): >20 µM

5″-(2′‴-hydroxybenzyl)uvarinol [compound 9]
MTP ED50 [1]: 2.3 µM
proteasome ED50 (human 20S proteasome [2]): >20 µM

7-methoxychamanetin [compound 6]
MTP ED50 [1]: 13.6 µM
proteasome ED50 (human 20S proteasome [2]): >20 µM

7-methoxydichamanetin [compound 8]
MTP ED50 [1]: 1.6 µM
proteasome ED50 (human 20S proteasome [2]): 3.45 ± 0.18 µM

CC(=O)O[C@H]1C(=O)[C@@]2(C)[C@H]([C@H](OC(=O)c3ccccc3)[C@]3(O)C[C@H](OC(=O)[C@H](O)[C@@H](NC(=O)c4ccccc4)c4ccccc4)C(C)=C1C3(C)C)[C@]1(OC(C)=O)CO[C@@H]1C[C@@H]2O [Paclitaxel]
cytotoxicity ED50 [3]: 0.006 µM

O=C1C[C@@H](c2ccccc2)Oc2c(Cc3cc(Cc4cc(Cc5ccccc5O)ccc4O)ccc3O)c(O)c(Cc3ccccc3O)c(O)c21 [compound 1, (2S)-5,7-dihydroxy-8-(2″-hydroxy-5″-(2′‴-hydroxy-5′‴-(2″‴-hydroxybenzyl)benzyl)benzyl)-6-(2‴-hydroxybenzyl)-flavanone]
MTP ED50 [1]: 3.7 µM
proteasome ED50 (human 20S proteasome [2]): >20 µM

O=C1C[C@@H](c2ccccc2)Oc2c(Cc3ccccc3O)c(O)c(Cc3cc(Cc4cc(Cc5ccccc5O)ccc4O)ccc3O)c(O)c21 [compound 2, (2S)-5,7-dihydroxy-6-(2‴-hydroxy-5‴-(2′‴-hydroxy-5′‴-(2″‴-hydroxybenzyl)benzyl)benzyl)-8-(2″-hydroxybenzyl)-flavanone]
MTP ED50 [1]: 6.8 µM
proteasome ED50 (human 20S proteasome [2]): >20 µM

O=C1C[C@@H](c2ccccc2)Oc2c(Cc3cc(Cc4ccccc4O)ccc3O)c(O)c(Cc3cc(Cc4cc(Cc5ccccc5O)ccc4O)ccc3O)c(O)c21 [compound 4, (2S)-5,7-dihydroxy-6-(2‴-hydroxy-5‴-(2″‴-hydroxy-5″‴-(2‴‴-hydroxybenzyl)benzyl)benzyl)-8-(2″-hydroxy-5′‴-(2′‴-hydroxybenzyl)benzyl)-flavanone]
MTP ED50 [1]: 3.9 µM
proteasome ED50 (human 20S proteasome [2]): >20 µM

O=C1C[C@@H](c2ccccc2)Oc2cc(O)c(Cc3ccccc3O)c(O)c21 [compound 5, isochamanetin]
MTP ED50 [1]: 7.7 µM
IC50 (human 20S proteasome [2]): > 20 µM

O=C1C[C@@H](c2ccccc2)Oc2c(Cc3ccccc3O)c(O)c(Cc3ccccc3O)c(O)c21 [compound 7, dichamanetin]
MTP ED50 [1]: 3.6 µM
proteasome ED50 (human 20S proteasome [4]): >20 µM
inhibitory effect in proteasome assay (human 20S proteasome [2]; human 20S proteasome bioassay): did not show any inhibitory effect

O=C1C[C@@H](c2ccccc2)Oc2cc(O)cc(O)c21 [compound 10, pinocembrin]
MTP ED50 (text, printed in μg/mL) ([1]; called inactive): > 20 µg/mL
MTP ED50 [1]: >20 µM
IC50 (human 20S proteasome [2]): 2.87 ± 0.26 µM

pipercallosine [compound 11]
MTP ED50 [1]: 4.6 µM
proteasome ED50 (human 20S proteasome [2]): >20 µM
